From ChEMBL document CHEMBL4229508, “Nitric oxide donor-based FFA1 agonists: Design, synthesis and biological evaluation as potential anti-diabetic and anti-thrombotic agents” (Bioorg Med Chem, 2018) come the findings set out here.

One experiment concerns Mus musculus. The experiment in a line: Antidiabetic activity in ICR mouse assessed as reduction in plasma glucose AUC (0 to 90 mins) at 20 mg/kg, po dosed 30 mins prior to glucose challenge by OGTT relative to control. It is filed as functional. More on the design: scale not given: the % may be the effect or the level left. Summed up:
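Male ICR mice, fasted 12 h, randomized into groups (n = 6). Compound was given orally at 20 mg/kg in 0.5% methylcellulose 30 min before an oral glucose load (3 g/kg). Blood glucose was read by test strips at −30, 0, 15, 30, 60 and 90 min. AUC0–90min was calculated; mean ± SD.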

Experiment [1] deals with Free fatty acid receptor 1 (Homo sapiens, UniProt O14842). The experiment in a line: Agonist activity at human FFA1 receptor expressed in CHO cells assessed as increase in intracellular calcium levels measured for 90 secs by Fluo 4-AM dye based FLIPR assay. It is filed as functional, cell-based. Summed up:
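CHO cells stably expressing human FFA1 were seeded at 15 K cells/well and grown 12 h at 37 °C, 5% CO2, then washed with HBSS. Ca2+ flux after compound addition was read on FLIPR for 90 s. Activity = [(A−B)/(C−B)]×100, with B = vehicle and C = 10 µM γ-linolenic acid.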

Experiment [2] has as its system Platelet. The experiment in a line: Antiplatelet activity in rabbit platelet rich plasma assessed as inhibition of ADP-induced platelet aggregation at 0.1 mM preincubated for 5 mins followed by ADP addition measured up to 5 mins in presence of NO scavenger carboxy-PTIO. It is filed as functional. The conditions noted are these: Oryctolagus cuniculus. The method, boiled down:
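Run as the rabbit PRP turbidimetric assay: compound at 0.1 mM, 5 min preincubation at 37 °C, ADP 10 µM, maximal light transmission recorded within 5 min. Carboxy-PTIO (20 µM) was also incubated with the drug-platelet suspension. Inhibition % is relative to vehicle. Mean ± SD of three independent experiments.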

Experiment [3] deals with Platelet. As to the kind of experiment: Antiplatelet activity in rabbit platelet rich plasma assessed as inhibition of ADP-induced platelet aggregation at 0.1 mM preincubated for 5 mins followed by ADP addition measured up to 5 mins. The class given is functional. The conditions noted are these: Oryctolagus cuniculus. The method, boiled down: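 Rabbit blood was spun at 500 rpm for 10 min to give PRP, and then at 3000 rpm for 10 min to give PPP. PRP was preincubated in duplicate with compound (0.1 mM), vehicle or ticlopidine for 5 min at 37 °C. Aggregation was induced with ADP (10 µM), and light transmission at maximal aggregation was recorded within 5 min. Inhibition % = (A−B)/A×100 versus vehicle. Three independent experiments, mean ± SD.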

Free fatty acid receptor 1, sequence (O14842 whole entry): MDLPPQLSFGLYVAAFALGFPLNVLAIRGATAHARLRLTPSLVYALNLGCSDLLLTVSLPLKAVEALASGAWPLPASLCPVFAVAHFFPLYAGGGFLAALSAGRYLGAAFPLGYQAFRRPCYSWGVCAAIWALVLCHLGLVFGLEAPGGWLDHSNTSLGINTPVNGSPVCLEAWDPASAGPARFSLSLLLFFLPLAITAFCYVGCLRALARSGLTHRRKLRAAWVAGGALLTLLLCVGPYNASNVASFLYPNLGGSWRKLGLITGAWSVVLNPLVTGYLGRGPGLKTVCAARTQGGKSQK

For the molecule `Cc1cc(OCCCS(C)(=O)=O)cc(C)c1-c1cccc(COc2ccc3c(c2)OC[C@H]3CC(=O)O)c1`, in the experiment on Mus musculus, the Activity stood at 32.3%.
On to `COc1cc(C)c(-c2cccc(COc3ccc(OCC(=O)O)c(F)c3)c2)c(C)c1`, for which the half-maximal effective concentration (EC50) in experiment [1] stood at 54.2 nM.
In the case of `Cc1cc(OCCCO[N+](=O)[O-])cc(C)c1-c1cccc(COc2ccc(OCC(=O)O)c(F)c2)c1`, the inhibition at 100 µM with Platelet [2] worked out at 1.05%; in the experiment with Platelet [3], 10.8%. In the experiment with Mus musculus, the Activity is on record as 41.6%. In experiment [1], the EC50 was determined as 61.5 nM.
For the molecule `Cc1cc(OCCO[N+](=O)[O-])cc(C)c1-c1cccc(COc2ccc(OCC(=O)O)c(F)c2)c1`, the inhibition at 100 µM with Platelet [2] is 1.34%; with Platelet [3], 8.28%. For the same molecule, the EC50 in experiment [1] was determined as 76.4 nM.
As to `Cc1cc(OCCCCO[N+](=O)[O-])cc(C)c1-c1cccc(COc2ccc(OCC(=O)O)c(F)c2)c1`, the values for the inhibition at 100 µM in the experiment with Platelet [2] and with Platelet [3] were 1.15% and 11.1%, respectively. The EC50 in experiment [1] was found to be 93.7 nM.
